About 460 (18%) of roughly 2,500 compounds were called active. A selection follows. A number with no mark means an inactive call.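 The calls were made as follows: active = mean activation above a cutoff of low control average plus 3 SD from the earlier screen (cut at about 12% in these data); inactive = the rest.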

This test is described as follows: compound fluorescence interference without thin filaments, confirmation, artefact control for cardiac RTF calcium sensitizer project, biochemical (AID 504382). The note with it: IANBD fluorescence interference counterscreen, buffer, EC20 Ca2+; at 7.2 µM; stronger effect = higher value; scaled: EC20 calcium 0, EC100 calcium 100. The procedure, abridged: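 Also added: EC20 calcium, 0.472 mM; dosing: single nominal 7.2 µM compound dose, 0.7% DMSO final; timing: 15 min, 25 °C; detection: fluorescence intensity, excitation 480 nm, emission 540 nm; replicates: each compound tested in triplicate wells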
As for `COC(=O)c1ccccc1-c1c2ccc(=N)cc-2oc2cc(N)ccc12`, the fluorescence artifact activation was 0.05%.
For the compound `CCCNC(=O)C12CCC(C)(C(=O)C1Br)C2(C)C` (stereo unspecified), the fluorescence artifact activation was 0.01%.
Consider `CSCCC(NC(=O)c1ccccc1Cl)C(=O)N1CCC1` (stereo unspecified), for which the fluorescence artifact activation is -0.06%.
As for `CCOc1cccc2c1OC(c1cc(OC)c(OC)c(OC)c1)N1N=C(c3ccc(C)o3)CC21` (stereo unspecified), the fluorescence artifact activation is 0.15%.
Take `O=S(=O)(c1ccccc1Cl)N1CCC(Cc2ccccc2)CC1`: the fluorescence artifact activation is 0.09%.
In the case of `O=C1/C(=C\c2c(NCCOCCO)nc3ccccn3c2=O)SC(=S)N1Cc1ccco1`, the fluorescence artifact activation is 31.6% (active).
`N#C/C(=C/c1ccc(N2CCOCC2)o1)c1nc2ccccc2[nH]1`: the fluorescence artifact activation was 0.08%.
Regarding `COc1ccccc1N1C(=O)c2cccc3c(N(C)CCO)ccc(c23)C1=O`, the fluorescence artifact activation is 0.41%.
Regarding `Cc1ccccc1OCCC(=O)Nc1cc(S(=O)(=O)N2CCCCC2)ccc1N1CCN(C)CC1`, the fluorescence artifact activation is 4.83%.
Turning to `CCNC(=O)COc1ccc(-c2ccccc2)cc1`, the fluorescence artifact activation is 0.09%.
Consider `C=CC[C@@H](CC(=O)N(CCO)Cc1ccccc1)C(=O)N[C@@H](COC(=O)[C@@H](CC=C)Cc1ccc(F)cc1)Cc1ccccc1`, for which the fluorescence artifact activation is 0.09%.
As to `CC(OC(=O)c1c2c(nc3ccccc13)/C(=C\c1ccc3c(c1)OCO3)CCC2)C(=O)Nc1ccc(S(N)(=O)=O)cc1` (stereo unspecified), the fluorescence artifact activation is 0.03%.
Next, `C=CCOc1ccc(/C=C2\SC(=Nc3cccnc3)NC2=O)cc1`: 0.04%; `COC(=O)c1ccc(NC(=O)c2snnc2-c2ccccc2)cc1`: 1.82%; `CCN(CC)S(=O)(=O)c1ccc2[nH]cc(C(=O)NCCN3CCCCCC3)c(=O)c2c1`: 14.6% (active).
Regarding `CC(C)(C)C1(O)CC(C(F)(F)F)=NN1C(=O)CCCc1ccccc1` (stereo unspecified), the fluorescence artifact activation was 0.13%.
`O=C(NCC(=O)N(CC1CCCO1)C1(C(=O)NC2CCCCC2)CCCCC1)c1ccccc1` (stereo unspecified): the fluorescence artifact activation is -0.09%.
With `CCCc1cc(=O)[nH]c(SCC)n1`, the fluorescence artifact activation was 0.11%.
Turning to `O=C(c1ccncc1)N(Cc1ccccc1)Cc1nc2ccccc2c(=O)[nH]1`, the fluorescence artifact activation is 0.03%.
As to `COc1cc(/C=C2/SC(=S)N(Cc3ccccc3)C2=O)cc(Cl)c1O`, the fluorescence artifact activation is 1800% (active).
As to `COC(=O)c1sc(N2C(=O)C(O)=C(C(=O)c3ccc(C)o3)C2c2ccc(F)cc2)nc1C` (stereo unspecified), the fluorescence artifact activation is 7.6%.
On to `COc1cc(/C=C(\C#N)c2nc3ccccc3[nH]2)ccc1O`, for which the fluorescence artifact activation was 0.06%.
Turning to `CC[n+]1ccc(/C=C/c2c[nH]c3ccccc23)cc1`, the fluorescence artifact activation is 59.8% (active).
Take `Cc1cc(C)c[n+](-c2[nH]c(=O)sc2/C=N/NC([S-])=Nc2ccccc2)c1`: the fluorescence artifact activation is 0.17%.
As for `CC(C(=O)O)N1C(=O)/C(=C/c2cccn2C)SC1=S` (stereo unspecified), the fluorescence artifact activation is 6.16%.
Next, `CCN(CC)c1ccc2cc(C(=O)NCc3ccc(F)cc3)c(=N)oc2c1`: 17.9% (active).
Regarding `Cc1cc(C)nc(SCCCNCc2ccc(Br)cc2)n1`, the fluorescence artifact activation is -0.01%.
Next, `CCOC(=O)c1cc2c(=O)n3ccccc3nc2n(CCOC)c1=NC(=O)c1c(-c2c(F)cccc2Cl)noc1C`: 0.12%.
In the case of `N#Cc1c(NC(=O)C2CC=CCC2C(=O)O)sc2c1CCCCCC2` (stereo unspecified), the fluorescence artifact activation is 0.67%.
As to `CCN(CC)c1ccc2cc(C(=O)Nc3ccccn3)c(=O)oc2c1`, the fluorescence artifact activation was -0.06%.
In the case of `Cc1[nH]c(=S)c(C#N)c(C)c1CCC#N`, the fluorescence artifact activation is 10.6%.
Next, `CC(C)(C)c1cc(NC(=O)c2cccc(S(=O)(=O)N3CCOCC3)c2)no1`: 7.6%; `C/C(N)=C(/C#N)C(=O)CSc1n[nH]c(-c2cccs2)n1`: 0.14%; `S=c1[nH]nc(-c2ccc(Cl)cc2)n1-c1ccc2c(c1)OCCO2`: 31.8% (active).
`CC1(C)CC(=O)C(CC2CCCCC2=O)C(=O)C1` (stereo unspecified): the fluorescence artifact activation is 0.76%.
On to `O=C(CSc1ccc(-c2cccs2)nn1)N1CCCCC1`, for which the fluorescence artifact activation was 0.91%.
On to `Cc1cc[n+](-c2[nH]c(=O)sc2/C=N/NC([S-])=Nc2ccccc2)cc1`, for which the fluorescence artifact activation is 1.49%.
As for `COC(=O)C1=C(C(=O)OC)[C@@H]2Nc3ccccc3[C@@]23C[C@@H](C(=O)OC)N(C(=O)c2cccs2)C3=N1`, the fluorescence artifact activation was 11.6%.
For `CCOC(=O)C1(Cc2cccc(OC)c2)CCN(Cc2ccon2)CC1`, the fluorescence artifact activation is 1.14%.
On to `COc1ccc(CC(=O)NCc2csc(-c3cccs3)n2)cc1OC`, for which the fluorescence artifact activation was 0.03%.
With `CCOc1cc(N2CCOCC2)c(OCC)cc1NC(=O)CCS(=O)(=O)c1ccc(Cl)cc1`, the fluorescence artifact activation is 9.02%.
Next, `Cc1cccc(N2CCN(C(=O)Cn3nc(Cc4ccncc4)c4ccccc4c3=O)CC2)c1C`: 4.88%; `COCCCN(C(=O)c1cccnc1SC)c1c(N)n(Cc2ccccc2)c(=O)[nH]c1=O`: 15.1% (active); `Nc1ccc2c3c(cccc13)-c1ccccc1-2`: 0.02%.
With `CCC(CC)c1nnc(NC(=O)/C=C/c2ccco2)s1`, the fluorescence artifact activation was 0.09%.
In the case of `Nc1ccc2c3c(cccc13)C(=O)N(c1ccccc1)C2=O`, the fluorescence artifact activation is 0.18%.
With `CCN1CCN(Cc2c(O)ccc3c2O/C(=C\C=C\c2ccccc2OC)C3=O)CC1`, the fluorescence artifact activation was 1.64%.
Regarding `Cc1cn(COC/C=C/c2ccccc2)c(=O)[nH]c1=O`, the fluorescence artifact activation is 25.6% (active).
As to `NC(=O)C1(NC(=O)[C@@H]2CC3(CC(c4cccc(NC(=O)[C@@H]5CCC(=O)N5)c4)=NO3)CN2C(=O)c2ccccc2)CC1` (stereo partly specified), the fluorescence artifact activation was 0.3%.
For the compound `CCOC(=O)c1cn(-c2ccc(F)c(F)c2F)c2c(F)c(F)c(F)cc2c1=O`, the fluorescence artifact activation is 0.24%.
As for `Cc1cc(C)c(NC(=S)N(C)C)c(C)c1`, the fluorescence artifact activation is 31.3% (active).
With `O=S(=O)(c1ccc(F)cc1)N1CCN(CCOc2ccccc2)CC1`, the fluorescence artifact activation is 361% (active).
As to `Cc1c2c(n3c(nc4ccccc43)c1C#N)N(CCN1CCOCC1)CC2`, the fluorescence artifact activation is 0.13%.
Turning to `COC(=O)C1=NN(C(=O)c2ccc(Br)cc2)C(O)(C(C)(C)C)C1` (stereo unspecified), the fluorescence artifact activation was 1.09%.
For `Cc1nc(Cl)c2c(n1)NC1=C(O2)C(=O)CCC1`, the fluorescence artifact activation was 0.77%.
For `CCN1/C(=C/c2ccc3cc(C)ccc3[n+]2CC)Sc2ccccc21`, the fluorescence artifact activation was 15.3% (active).

(Values after PubChem BioAssay AID504382 (The Scripps Research Institute Molecular Screening Center, 2011).)
